Activity calls are given as the source filed them. The calls are words filed in the database; no cut-off is given here.
Columns and labels:
[1] = molecular target: T1, Ectonucleoside triphosphate diphosphohydrolase 3 (Homo sapiens) (UniProt O75355); assay: Activity of human NTPDase 3 expressed in human 293T cells assessed as drug hydrolysis at 100 uM after 20 mins relative to ATP; type: cell-based; set-up: scale not given: the % may be the effect or the level left
T1 sequence (whole entry): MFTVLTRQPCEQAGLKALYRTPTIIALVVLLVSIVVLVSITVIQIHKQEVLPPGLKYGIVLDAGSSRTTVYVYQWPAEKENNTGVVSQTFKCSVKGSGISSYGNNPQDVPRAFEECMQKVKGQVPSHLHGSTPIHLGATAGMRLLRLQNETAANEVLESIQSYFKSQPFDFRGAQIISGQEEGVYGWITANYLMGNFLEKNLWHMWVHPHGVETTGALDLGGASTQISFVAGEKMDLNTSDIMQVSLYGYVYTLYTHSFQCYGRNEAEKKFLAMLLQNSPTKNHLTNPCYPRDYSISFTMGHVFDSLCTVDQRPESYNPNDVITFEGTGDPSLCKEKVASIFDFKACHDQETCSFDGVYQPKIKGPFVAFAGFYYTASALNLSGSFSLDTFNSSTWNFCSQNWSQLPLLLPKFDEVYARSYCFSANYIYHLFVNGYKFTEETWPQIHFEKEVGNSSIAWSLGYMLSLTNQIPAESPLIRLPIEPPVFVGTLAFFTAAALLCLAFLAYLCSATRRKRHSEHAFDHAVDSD
In short: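 Human NTPDase1, 2, 3 or 8 in crude extracts of transfected 293T cells, pre-incubated 3 min at 37 °C in Tris-Ringer buffer pH 7.4. […] Untransfected-cell extract activity subtracted.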

[2] = molecular target: T2, Ectonucleotide pyrophosphatase/phosphodiesterase family member 3 (Homo sapiens) (UniProt O14638); assay: Inhibition of human NPP3 expressed in human 293T cells; type: cell-based
T2 sequence (whole entry): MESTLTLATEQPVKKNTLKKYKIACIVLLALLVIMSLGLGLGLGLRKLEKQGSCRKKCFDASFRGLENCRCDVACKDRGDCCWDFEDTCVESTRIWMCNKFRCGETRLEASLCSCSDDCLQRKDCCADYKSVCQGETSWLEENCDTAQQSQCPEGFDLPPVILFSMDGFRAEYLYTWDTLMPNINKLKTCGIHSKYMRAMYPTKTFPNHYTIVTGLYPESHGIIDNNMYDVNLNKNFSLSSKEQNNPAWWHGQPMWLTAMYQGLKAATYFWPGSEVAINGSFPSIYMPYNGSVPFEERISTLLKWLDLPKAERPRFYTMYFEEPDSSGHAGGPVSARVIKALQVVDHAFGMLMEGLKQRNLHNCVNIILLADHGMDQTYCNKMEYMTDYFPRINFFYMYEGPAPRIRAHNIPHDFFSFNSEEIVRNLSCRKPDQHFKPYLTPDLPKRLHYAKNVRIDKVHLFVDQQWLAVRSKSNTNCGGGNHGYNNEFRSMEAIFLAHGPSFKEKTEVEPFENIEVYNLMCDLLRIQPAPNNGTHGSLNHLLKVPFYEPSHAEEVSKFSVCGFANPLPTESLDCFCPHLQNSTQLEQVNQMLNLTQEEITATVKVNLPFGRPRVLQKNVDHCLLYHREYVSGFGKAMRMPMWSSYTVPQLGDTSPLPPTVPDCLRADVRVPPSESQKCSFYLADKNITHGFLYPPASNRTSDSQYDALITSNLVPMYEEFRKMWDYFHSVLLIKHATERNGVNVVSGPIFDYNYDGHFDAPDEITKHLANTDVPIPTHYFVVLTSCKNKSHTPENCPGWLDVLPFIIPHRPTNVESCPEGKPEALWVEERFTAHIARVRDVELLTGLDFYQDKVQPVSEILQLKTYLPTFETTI

[3] = molecular target: T1, Ectonucleoside triphosphate diphosphohydrolase 3 (Homo sapiens); assay: Inhibition of human NTPDase 3 expressed in human 293T cells; type: cell-based
[4] = molecular target: P2Y purinoceptor 4 (Homo sapiens, UniProt P51582); assay: Agonist activity at human P2Y4 receptor expressed in human 1321N1 cells assessed as increase in intracellular calcium concentration by dual-excitation spectrofluorimetric analysis; type: functional, cell-based
P2Y purinoceptor 4, sequence (P51582 whole entry): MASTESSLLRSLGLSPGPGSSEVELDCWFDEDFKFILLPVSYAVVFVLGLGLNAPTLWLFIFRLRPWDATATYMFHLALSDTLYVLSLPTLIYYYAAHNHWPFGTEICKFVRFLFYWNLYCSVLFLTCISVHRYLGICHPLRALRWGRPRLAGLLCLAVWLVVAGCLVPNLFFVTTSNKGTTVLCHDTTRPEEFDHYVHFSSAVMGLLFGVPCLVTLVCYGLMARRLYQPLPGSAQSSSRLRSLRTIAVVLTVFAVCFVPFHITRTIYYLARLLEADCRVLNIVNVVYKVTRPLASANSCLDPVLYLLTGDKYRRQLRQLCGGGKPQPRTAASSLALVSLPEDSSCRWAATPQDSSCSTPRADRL
In short: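 1321N1 astrocytoma cells stably expressing the receptor (turkey P2Y1, human P2Y2, human P2Y4, rat P2Y6) were grown with G-418 selection. Fura-2-loaded cell suspensions were exposed at 37 °C in 10 mM HEPES-buffered saline pH 7.4 with 1 mM CaCl2 and 1 mM MgCl2. Peak [Ca2+]i rise was measured over a range of concentrations to derive EC50.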

[5] = molecular target: T3, Ectonucleotide pyrophosphatase/phosphodiesterase family member 1 (Homo sapiens) (UniProt P22413); assay: Activity of human NPP1 expressed in human 293T cells assessed as drug hydrolysis at 100 uM after 20 mins by reverse-phase HPLC relative to p-nitrophenyl-thymidine-5-monophosphate; type: cell-based; set-up: scale not given: the % may be the effect or the level left
T3 sequence (whole entry): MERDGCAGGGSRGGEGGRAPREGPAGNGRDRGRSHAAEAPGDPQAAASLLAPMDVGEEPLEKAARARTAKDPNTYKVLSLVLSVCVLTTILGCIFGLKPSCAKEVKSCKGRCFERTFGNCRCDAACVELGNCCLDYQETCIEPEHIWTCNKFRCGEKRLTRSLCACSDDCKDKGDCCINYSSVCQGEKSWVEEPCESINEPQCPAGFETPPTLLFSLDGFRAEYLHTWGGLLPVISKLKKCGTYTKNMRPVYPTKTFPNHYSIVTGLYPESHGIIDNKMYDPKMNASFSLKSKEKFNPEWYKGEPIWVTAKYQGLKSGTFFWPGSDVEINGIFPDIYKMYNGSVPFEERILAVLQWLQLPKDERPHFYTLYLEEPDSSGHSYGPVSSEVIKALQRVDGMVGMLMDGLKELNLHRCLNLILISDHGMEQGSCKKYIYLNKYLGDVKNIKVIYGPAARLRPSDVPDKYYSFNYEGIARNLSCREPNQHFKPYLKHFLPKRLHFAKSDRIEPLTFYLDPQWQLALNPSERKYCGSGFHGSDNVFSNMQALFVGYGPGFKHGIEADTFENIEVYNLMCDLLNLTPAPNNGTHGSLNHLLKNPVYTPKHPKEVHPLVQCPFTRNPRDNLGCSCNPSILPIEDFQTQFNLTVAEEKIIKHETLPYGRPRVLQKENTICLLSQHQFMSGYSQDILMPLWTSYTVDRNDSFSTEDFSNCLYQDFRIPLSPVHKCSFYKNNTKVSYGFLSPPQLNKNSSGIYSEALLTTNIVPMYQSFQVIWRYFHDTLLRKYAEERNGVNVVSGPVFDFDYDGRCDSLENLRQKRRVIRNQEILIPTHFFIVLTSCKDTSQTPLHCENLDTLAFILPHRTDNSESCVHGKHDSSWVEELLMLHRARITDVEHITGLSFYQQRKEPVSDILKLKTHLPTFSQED
In short: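 Crude extract of 293T cells transfected with human NPP1 or NPP3, pre-incubated 3 min at 37 °C in 1 mM CaCl2, 140 mM NaCl, 5 mM KCl, 50 mM Tris pH 8.5. Substrate at 100 µM final for 20 min, stopped in ice-cold perchloric acid and neutralized with KOH. Loss of analogue quantified by reverse-phase HPLC with ion-pair phosphate mobile phase pH 7.0. pnp-TMP (p-nitrophenol at 410 nm) served as the 100% reference.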

SMILES	Activity [1] [%]	Activity [2]	Activity [3]	Activity [4]	Activity [5] [%]
CSc1nc(N)c2ncn([C@@H]3O[C@H](COP(=O)(O)OP(=O)(O)CP(=O)(O)O)[C@@H](O)[C@H]3O)c2n1	7	inactive	inactive	inactive	23
BP(=O)(OC[C@H]1O[C@@H](n2cnc3c(N)nc(SC)nc32)[C@H](O)[C@@H]1O)OP(=O)(O)CP(=O)(O)O (single isomer, unassigned; diastereomer A)	2	inactive	inactive	inactive	0

Next, values leading:

Activity [1] [%]	Activity [2]	Activity [3]	Activity [4]	Activity [5] [%]	SMILES
0	inactive	inactive	inactive	0	BP(=O)(OC[C@H]1O[C@@H](n2cnc3c(N)ncnc32)[C@H](O)[C@@H]1O)OP(=O)(O)CP(=O)(O)O (stereo not given in full)
2	inactive	inactive	inactive	< 1	BP(=O)(OC[C@H]1O[C@@H](n2cnc3c(N)nc(SC)nc32)[C@H](O)[C@@H]1O)OP(=O)(O)CP(=O)(O)O (single isomer, unassigned; diastereomer B)
6	inactive	inactive	inactive	4	BP(=O)(OC[C@H]1O[C@@H](n2cnc3c(N)ncnc32)[C@H](O)[C@@H]1O)OP(=O)(O)CP(=O)(O)O (single isomer, unassigned; diastereomer B)

From ChEMBL document CHEMBL1137702, “Identification of hydrolytically stable and selective P2Y(1) receptor agonists” (Eur J Med Chem, 2009)
